Experiments:
[1] = target: T1, Lysyl oxidase homolog 2 (Homo sapiens) (UniProt Q9Y4K0); test: Inhibition of recombinant human C-terminal His-tagged […] (1-774 residues) expressed in mouse myeloma cells assessed as recovery of enzyme activity at 10XIC50 preincubated with bound enzyme for 30 mins followed by drug wash-out and later incubated with putrescine substrate and measured after 30 mins by Amplex-Red oxidation assay; type: cell-based; parameters: scale not given: the % may be the effect or the level left
T1 sequence (whole entry): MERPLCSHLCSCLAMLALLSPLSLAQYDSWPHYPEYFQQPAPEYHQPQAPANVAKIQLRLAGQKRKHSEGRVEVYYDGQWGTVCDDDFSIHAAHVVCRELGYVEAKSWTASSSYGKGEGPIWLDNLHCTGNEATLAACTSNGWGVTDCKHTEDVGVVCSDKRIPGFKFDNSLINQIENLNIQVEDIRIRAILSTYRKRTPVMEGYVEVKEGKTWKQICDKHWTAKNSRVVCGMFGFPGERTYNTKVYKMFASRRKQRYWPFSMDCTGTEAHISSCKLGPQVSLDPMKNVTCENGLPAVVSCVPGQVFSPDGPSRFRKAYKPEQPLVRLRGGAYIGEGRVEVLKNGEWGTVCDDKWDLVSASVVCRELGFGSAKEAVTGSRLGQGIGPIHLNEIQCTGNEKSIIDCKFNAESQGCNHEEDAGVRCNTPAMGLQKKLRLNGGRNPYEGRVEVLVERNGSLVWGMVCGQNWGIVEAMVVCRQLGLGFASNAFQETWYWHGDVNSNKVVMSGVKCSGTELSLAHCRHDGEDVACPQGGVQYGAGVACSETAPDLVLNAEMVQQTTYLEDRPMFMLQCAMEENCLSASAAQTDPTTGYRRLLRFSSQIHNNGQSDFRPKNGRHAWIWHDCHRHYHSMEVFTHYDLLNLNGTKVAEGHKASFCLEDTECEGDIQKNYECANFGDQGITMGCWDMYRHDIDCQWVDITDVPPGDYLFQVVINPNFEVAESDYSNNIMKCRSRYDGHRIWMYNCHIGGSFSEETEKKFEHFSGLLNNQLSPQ

[2] = target: T2, Amine oxidase [copper-containing] 3 (Homo sapiens, UniProt Q16853); test: Substrate activity at recombinant human SSAO assessed as compound oxidation by measuring oxidative turnover at 30 uM measured for 40 mins by horseradish peroxidase-coupled amplex red reagent-based fluorometric assay relative to DMSO; type: ADME
T2 sequence (Q16853 whole entry): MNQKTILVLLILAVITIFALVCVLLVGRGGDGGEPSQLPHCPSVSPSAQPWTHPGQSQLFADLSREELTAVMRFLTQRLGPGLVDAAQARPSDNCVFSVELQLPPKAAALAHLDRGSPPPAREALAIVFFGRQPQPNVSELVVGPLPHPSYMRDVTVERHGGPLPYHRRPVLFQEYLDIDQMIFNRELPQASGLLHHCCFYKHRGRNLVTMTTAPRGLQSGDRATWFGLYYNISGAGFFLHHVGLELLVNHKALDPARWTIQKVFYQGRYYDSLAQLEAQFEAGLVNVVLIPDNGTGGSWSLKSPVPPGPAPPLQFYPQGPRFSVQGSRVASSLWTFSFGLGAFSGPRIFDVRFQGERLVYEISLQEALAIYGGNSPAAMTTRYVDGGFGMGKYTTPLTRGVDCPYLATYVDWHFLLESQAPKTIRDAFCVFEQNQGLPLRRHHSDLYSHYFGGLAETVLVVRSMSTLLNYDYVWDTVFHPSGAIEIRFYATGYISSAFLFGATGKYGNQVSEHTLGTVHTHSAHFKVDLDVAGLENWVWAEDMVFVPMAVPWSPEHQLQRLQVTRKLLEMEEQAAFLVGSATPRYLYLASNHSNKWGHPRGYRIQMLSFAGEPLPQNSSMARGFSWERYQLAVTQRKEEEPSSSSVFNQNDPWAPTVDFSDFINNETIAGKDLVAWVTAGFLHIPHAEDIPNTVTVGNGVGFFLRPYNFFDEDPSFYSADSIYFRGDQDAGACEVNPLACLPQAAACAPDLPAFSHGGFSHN
Method in brief: (§1)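 Compound oxidation measured without substrate by peroxidase-coupled fluorometric read-out of resorufin formation over 40 min at 37 °C in HEPES buffer. Amplex Red 20 µM, HRP 4 U/ml, test compound at final 30 µM. Enzyme source was human recombinant SSAO or AOC4 from diluted dog serum. Benzylamine at 600 µM served as positive control. Signal is expressed relative to DMSO-only background, so a value near 1 means no turnover.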

[3] = Substrate activity at AOC4 in dog serum assessed as compound oxidation by measuring oxidative turnover at 30 uM measured for 40 mins by horseradish peroxidase-coupled amplex red reagent-based fluorometric assay relative to DMSO; type: ADME, cell-free, Canis lupus familiaris; method in brief: as §1
Protein-lysine 6-oxidase = target: T3, Protein-lysine 6-oxidase (Bos taurus, UniProt P33072); test: Inhibition of LOX in bovine aorta using putrescine as substrate preincubated with enzyme for 30 mins followed by substrate addition and measured every 2.5 mins for 30 mins by Amplex-Red oxidation assay; type: tissue-based; conditions: read-out: pIC50 (converted)
T3 sequence (P33072 whole entry): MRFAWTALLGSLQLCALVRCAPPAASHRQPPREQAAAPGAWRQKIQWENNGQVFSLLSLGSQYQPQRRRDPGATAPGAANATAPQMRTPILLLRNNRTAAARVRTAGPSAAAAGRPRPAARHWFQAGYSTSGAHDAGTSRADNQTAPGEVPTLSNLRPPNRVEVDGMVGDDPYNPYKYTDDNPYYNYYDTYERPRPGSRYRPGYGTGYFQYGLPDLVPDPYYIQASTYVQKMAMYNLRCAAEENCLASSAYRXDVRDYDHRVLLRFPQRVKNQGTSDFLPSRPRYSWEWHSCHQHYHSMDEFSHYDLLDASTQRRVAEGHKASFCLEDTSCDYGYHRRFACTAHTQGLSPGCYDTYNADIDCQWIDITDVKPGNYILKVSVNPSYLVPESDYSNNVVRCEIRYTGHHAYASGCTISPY
Method in brief: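 LOX extracted from calf aorta after PBS washing with 4 M urea/50 mM borate pH 8.2, concentrated on 10 kDa filters into 1.2 M urea/borate with protease inhibitors. Preincubated 30 min at 37 °C with compound, then Amplex Red/HRP with 10 mM putrescine; fluorescence read every 2.5 min for 30 min.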

Lysyl oxidase homolog 2 [4] = target: T4, Lysyl oxidase homolog 2 (Homo sapiens, UniProt Q9Y4K0); test: Inhibition of recombinant human C-terminal His-tagged […] (1-774 residues) expressed in mouse myeloma cells using putrescine as substrate preincubated with enzyme for 30 mins followed by substrate addition and measured every 2.5 mins for 30 mins by Amplex-Red oxidation assay; conditions: read-out: pIC50 (converted)
T4 sequence (Q9Y4K0 whole entry): T1 sequence (whole entry)
Method in brief: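 LOXL2 enzyme preincubated with compound for 30 min at 37 °C, then Amplex Red (120 µM) / HRP (1.5 U/mL) mix containing 5 mM putrescine added. Buffer: 1.2 M urea, 50 mM sodium borate, pH 8.2. H2O2 fluorescence (ex 565/em 590) read every 2.5 min for 30 min at 37 °C; BAPN 100 µM as positive control; n≥2.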

Lysyl oxidase homolog 2 [5] = target: T4, Lysyl oxidase homolog 2; test: Substrate activity at recombinant human C-terminal His-tagged […] (1-774 residues) expressed in mouse myeloma cells assessed as oxidative turnover at 30 uM measured after 30 mins by horseradish peroxidase-coupled amplex red reagent-based fluorescence assay relative to DMSO; type: ADME, cell-based; conditions: 0.5 h
Method in brief: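 LOXL2 incubated with compound, no substrate present. Hydrogen peroxide generation read by Amplex Red/HRP fluorescence (ex 565, em 590 nm). Oxidative turnover at 30 min expressed relative to DMSO.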

[6] = target: T5, Amine oxidase [flavin-containing] B (Homo sapiens, UniProt P27338); test: Inhibition of recombinant human MAOB expressed in baculovirus infected in BTI cells using benzylamine as substrate preincubated with enzyme for 30 mins followed by substrate addition and measured every 2.5 mins for 30 mins by Amplex-Red oxidation assay; conditions: human, 0.5 h
T5 sequence (P27338 whole entry): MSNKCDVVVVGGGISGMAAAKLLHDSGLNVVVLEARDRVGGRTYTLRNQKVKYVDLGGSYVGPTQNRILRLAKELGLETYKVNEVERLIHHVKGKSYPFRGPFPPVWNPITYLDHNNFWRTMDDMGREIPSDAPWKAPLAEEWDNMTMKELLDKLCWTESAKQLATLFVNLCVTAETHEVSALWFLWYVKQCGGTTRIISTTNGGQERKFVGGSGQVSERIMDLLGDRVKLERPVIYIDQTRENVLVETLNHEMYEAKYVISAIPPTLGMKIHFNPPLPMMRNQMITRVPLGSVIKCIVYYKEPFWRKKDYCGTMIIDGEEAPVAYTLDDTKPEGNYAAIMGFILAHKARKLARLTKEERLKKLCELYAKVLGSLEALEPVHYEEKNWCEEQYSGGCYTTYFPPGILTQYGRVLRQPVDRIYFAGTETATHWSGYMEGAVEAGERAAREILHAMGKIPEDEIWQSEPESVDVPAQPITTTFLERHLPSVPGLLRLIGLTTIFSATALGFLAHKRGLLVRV

[7] = target: T2, Amine oxidase [copper-containing] 3; test: Inhibition of recombinant human SSAO using benzylamine as substrate preincubated with enzyme for 30 mins followed by substrate addition and measured every 2.5 mins for 30 mins by Amplex-Red oxidation assay; conditions: read-out: pIC50 (converted)
[8] = Metabolic stability of the compound in dog plasma assessed as SSAO/plasma amine oxidase-mediated compound oxidation preincubated with SSAO/primary amine oxidase inhibitor, semicarbazide followed by incubation with compound and measured after 1 hr; type: ADME, Canis lupus familiaris
[9] = test system: SSAO/plasma amine oxidase; test: Metabolic stability of the compound in dog plasma assessed as SSAO/plasma amine oxidase-mediated compound oxidation by measuring parent compound remaining after 1 hr; type: ADME, Canis lupus familiaris; conditions: read-out: Stability
Method in brief: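 Compound incubated in dog plasma; percentage of parent compound remaining measured after 1 hour.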

SMILES	Activity [1]	fold change (FC) [2]	fold change (FC) [3]	IC50 (Protein-lysine 6-oxidase)	IC50 (Lysyl oxidase homolog 2 [4])	fold change (FC) (Lysyl oxidase homolog 2 [5])	pIC50 [6]	IC50 [7]	Stability [8]	remaining at 1 h [9]
Cc1c(-c2cccc(S(=O)(=O)N(C)C)c2)c2cc(C(=O)O)ccc2n1C/C=C/CN.Cl	75%	1	1.3	3160 nM	794 nM	6				
CN(C)S(=O)(=O)c1ccc(OCc2cn(C/C(F)=C/CN)nn2)c(Cl)c1.Cl				794 nM	20 nM		Not Active	> 31600 nM	Stable	0%

Reference: ChEMBL document CHEMBL4321820, “Identification and Optimization of Mechanism-Based Fluoroallylamine Inhibitors of Lysyl Oxidase-like 2/3” (J Med Chem, 2019)
